Data taken from paper PMC7238799 (Pulmonary Circulation, 2020).

How the values were obtained:
[1] = system: healthy subjects; test: Multiple ascending dose; format: in vivo, human
Outline: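 Subjects on test compound or placebo were domiciled up to 31 days (QD Cohorts 1–2) or 34 days (BID Cohort 3), with a 48-h drug-free follow-up. Monitoring at multiple time points covered adverse events, vital signs, 12-lead ECG with intensive ECG monitoring in all cohorts, and safety labs (serum chemistry, hematology, urinalysis). Data were summarized descriptively by treatment group.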

[2] = Multiple ascending dose; format: in vivo, human; conditions: for Accumulation in plasma exposure (AUC): approximate
Outline: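 Healthy subjects were randomized to test compound or placebo by oral immediate-release capsule in the fasted state. In Cohorts 1–2 (2:1), 50 µg QD escalated to 100, 200, 300 and 400 µg every sixth day if tolerated. In Cohort 3 (4:1), 10 µg BID escalated to 20, 30, 40, 50 and 70 µg. K₂EDTA blood was drawn pre-dose and 0.25–24 h post-dose.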

[3] = system: prostacyclin (IP) receptor; conditions: cited from earlier work
[4] = cited from earlier work
[5] = Cohorts 1 and 2, QD, all dose levels, n = 20
[6] = 10 µg BID, steady state, n = 20, mean (SD)
[7] = 30 µg QD, steady state, n = 3, mean (SD)
[8] = 40 µg BID, steady state, n = 9, mean (SD)
[9] = 50 µg BID, steady state, n = 6, mean (SD)
[10] = 50 µg QD, steady state, n = 16, mean (SD)
[11] = 100 µg QD, steady state, n = 7, mean (SD)
[12] = 300 µg QD, steady state, single subject
[13] = 400 µg QD, near steady-state (Day 21, first day at this dose), single subject

O=C(O)COC[C@H]1CC[C@H](COC(=O)N(c2ccccc2)c2ccc(Cl)cc2)CC1 [ralinepag]
Pruritus, subjects (%) [1, 5]: 1 (5.0%) | Restless leg syndrome, subjects (%) [1, 5]: 1 (5%) | Somnolence, subjects (%) [1, 5]: 3 (15%) | Total (%) subjects with at least one AE [1, 5]: 20 (100%) | Total (%) subjects with at least one SAE [1, 5]: 1 (5.0%) | Tremor, subjects (%) [1, 5]: 2 (10%) | Vomiting, subjects (%) [1, 5]: 12 (60%) | Subjects withdrawn from the study due to AEs ([1]; Cohorts 1 and 2, receiving ralinepag): three | Tolerability versus dose ([1]; QD (up to 400 µg) or BID (up to 70 µg) dosing): tolerability decreasing with increasing dose | QT prolongation (12-lead Holter ECG, high-precision QT analysis) ([1]; QD and BID dose ranges evaluated): not likely to be associated with QT prolongation | Serious adverse event ([1]; one subject, 50 µg QD, Cohort 2, possibly related to study medication): SAE of atrial fibrillation considered moderate in intensity | Mean steady-state accumulation of total plasma exposure (AUC) ([2]; 10 µg BID): 2.64 fold | Accumulation ratio Rac(Cmax) [2, 6]: 2.07 (0.40) | PTR (peak-to-trough plasma concentration ratio) [2, 6]: 2.04 (0.32) | PTR (peak-to-trough plasma concentration ratio) ([2]; 20 µg BID, steady state, n = 20, mean (SD)): 1.97 (0.26) | PTR (peak-to-trough plasma concentration ratio) ([2]; 30 µg BID, steady state, n = 10, mean (SD)): 1.95 (0.22) | Ctrough,ss [2, 7]: 0.72 (0.20) ng/mL | PTR (peak-to-trough plasma concentration ratio) [2, 7]: 3.34 (1.20) | Ctrough,ss [2, 8]: 1.51 (0.57) ng/mL | PTR (peak-to-trough plasma concentration ratio) [2, 8]: 2.28 (0.40) | Ctrough,ss [2, 9]: 2.32 (0.78) ng/mL | PTR (peak-to-trough plasma concentration ratio) [2, 9]: 2.00 (0.43) | Mean EHL ([2]; 50 µg QD): 18.4 h | Mean steady-state accumulation of total plasma exposure (AUC) ([2]; 50 µg QD): 1.69 fold | Accumulation ratio Rac(AUC) [2, 10]: 1.69 (0.24) | Accumulation ratio Rac(Cmax) [2, 10]: 1.54 (0.31) | Ctrough,ss [2, 10]: 0.76 (0.37) ng/mL | PTR (peak-to-trough plasma concentration ratio) [2, 10]: 4.33 (2.12) | PTR (peak-to-trough plasma concentration ratio) ([2]; 70 µg BID, steady state, single subject): 2.36 | Ctrough,ss [2, 11]: 1.39 (0.68) ng/mL | PTR (peak-to-trough plasma concentration ratio) [2, 11]: 4.49 (2.66) | Ctrough,ss [2, 12]: 5.14 ng/mL | PTR (peak-to-trough plasma concentration ratio) [2, 12]: 3.42 | Ctrough,ss [2, 13]: 6.13 ng/mL | PTR (peak-to-trough plasma concentration ratio) [2, 13]: 3.70 | Dose proportionality of Cmax,ss, Ctrough,ss and AUC0–τ,ss ([2]; 10–50 µg BID dose range): approximately dose proportional | Dose proportionality of Cmax,ss, Ctrough,ss and AUC0–τ,ss ([2]; 50–300 µg QD dose range): approximately dose-proportional | Accumulation in plasma exposure (AUC) ([2]; BID (Q12 hours) dosing): ~2.6 fold | Steady-state peak-to-trough ratio, range across doses ([2]; BID dosing, Cohort 3): 1.95–2.36 | Accumulation in plasma exposure (AUC) ([2]; QD (Q24 hours) dosing): ~1.7 fold | Steady-state peak-to-trough ratio, range across doses ([2]; QD dosing, Cohorts 1 and 2 combined): 3.34–4.49 | Half-life ([2]; both, human, plasma, oral): 17.5 to 18.4 h | AUC ([2]; human, plasma, oral, 10 ug, AUC0–τ, 10 µg BID, Study Day 1 (non-steady-state), τ 12 h, n = 20, mean (SD)): 2.51 ng·h/mL | AUC ([2]; human, plasma, oral, 10 ug, AUC0–τ,ss, 10 µg BID, steady state, τ 12 h, n = 20, mean (SD)): 6.68 ng·h/mL | Cmax ([2]; human, plasma, oral, 10 ug, Cmax, 10 µg BID, Study Day 1 (non-steady-state), n = 20, mean (SD)): 0.412 ng/mL | Cmax ([2]; human, plasma, oral, 10 ug, Cmax,ss, 10 µg BID, steady state, n = 20, mean (SD)): 0.86 ng/mL | Tmax ([2]; human, plasma, oral, 10 ug, Tmax, 10 µg BID, Study Day 1 (non-steady-state), n = 20, median (min–max)): 1 h | Tmax ([2]; human, plasma, oral, 10 ug, Tmax,ss, 10 µg BID, steady state, n = 20, median (min–max)): 1 h | Cmax ([2]; human, plasma, oral, 20 ug, Cmax,ss, 20 µg BID, steady state, n = 20, mean (SD)): 1.8 ng/mL | AUC ([2]; human, plasma, oral, 30 ug, AUC0-τ,ss, 30 µg QD, steady state, τ 24 h, n = 3, mean (SD)): 24.8 ng·h/mL | Cmax ([2]; human, plasma, oral, 30 ug, Cmax,ss, 30 µg BID, steady state, n = 10, mean (SD)): 2.12 ng/mL | Cmax ([2]; human, plasma, oral, 30 ug, Cmax,ss, 30 µg QD, steady state, n = 3, mean (SD)): 2.29 ng/mL | Tmax ([2]; human, plasma, oral, 30 ug, Tmax,ss, 30 µg QD, steady state, n = 3, median (min – max)): 1 h | Cmax ([2]; human, plasma, oral, 40 ug, Cmax,ss, 40 µg BID, steady state, n = 9, mean (SD)): 3.31 ng/mL | AUC ([2]; human, plasma, oral, 50 ug, AUC0-τ, 50 µg QD, Study Day 1 (non-steady-state), τ 24 h, n = 20, mean (SD)): 15.9 ng·h/mL | AUC ([2]; human, plasma, oral, 50 ug, AUC0-τ,ss, 50 µg QD, steady state, τ 24 h, n = 16, mean (SD)): 26.2 ng·h/mL | AUC ([2]; human, plasma, oral, 50 ug, AUC0–τ,ss, 50 µg BID, steady state, τ 12 h, n = 6, mean (SD)): 36 ng·h/mL | Cmax ([2]; human, plasma, oral, 50 ug, Cmax, 50 µg QD, Study Day 1 (non-steady-state), n = 20, mean (SD)): 1.88 ng/mL | Cmax ([2]; human, plasma, oral, 50 ug, Cmax,ss, 50 µg BID, steady state, n = 6, mean (SD)): 4.43 ng/mL | Cmax ([2]; human, plasma, oral, 50 ug, Cmax,ss, 50 µg QD, steady state, n = 16, mean (SD)): 2.74 ng/mL | Tmax ([2]; human, plasma, oral, 50 ug, Tmax, 50 µg QD, Study Day 1 (non-steady-state), n = 20, median (min – max)): 2 h | Tmax ([2]; human, plasma, oral, 50 ug, Tmax,ss, 50 µg BID, steady state, n = 6, median (min–max)): 1.25 h | Tmax ([2]; human, plasma, oral, 50 ug, Tmax,ss, 50 µg QD, steady state, n = 16, median (min – max)): 1.25 h | AUC ([2]; human, plasma, oral, 70 ug, AUC0–τ,ss, 70 µg BID, steady state, τ 12 h, single subject): 25.2 ng·h/mL | Cmax ([2]; human, plasma, oral, 70 ug, Cmax,ss, 70 µg BID, steady state, single subject): 4.22 ng/mL | Tmax ([2]; human, plasma, oral, 70 ug, Tmax,ss, 70 µg BID, steady state, single subject): 1.5 h | AUC ([2]; human, plasma, oral, 100 ug, AUC0-τ,ss, 100 µg QD, steady state, τ 24 h, n = 7, mean (SD)): 48.6 ng·h/mL | Cmax ([2]; human, plasma, oral, 100 ug, Cmax,ss, 100 µg QD, steady state, n = 7, mean (SD)): 5.15 ng/mL | Tmax ([2]; human, plasma, oral, 100 ug, Tmax,ss, 100 µg QD, steady state, n = 7, median (min – max)): 1.5 h | AUC ([2]; human, plasma, oral, 300 ug, AUC0-τ,ss, 300 µg QD, steady state, τ 24 h, single subject): 181 ng·h/mL | Cmax ([2]; human, plasma, oral, 300 ug, Cmax,ss, 300 µg QD, steady state, single subject): 17.6 ng/mL | Tmax ([2]; human, plasma, oral, 300 ug, Tmax,ss, 300 µg QD, steady state, single subject): 4 h | Maximal cAMP stimulation (efficacy percentage relative to iloprost) [3]: 67% | Type of IP receptor agonism [3]: strong partial agonist | Functional potency relative to ACT-333679 ([3]; greater potency than selexipag active metabolite): 6–8 fold | Enterohepatic recirculation ([4]; animals): observed | Oral bioavailability ([4]; mouse, rat, dog, and monkey): moderate to high
